≈ marks a conversion by molar mass, not a printed value.
Columns and labels:
Staphylococcus aureus [1] = assay: (§1) Potentiation of cefazolin-induced antibacterial activity against methicillin-resistant Staphylococcus aureus ATCC BAA-44 assessed as compound concentration required in combination with cefazolin to return MRSA sensitive concentration below 8 ug/ml after overnight incubation; assay type: functional
In short: (§2)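 Antibiotic held at fixed final level in MHB (amoxicillin/clavulanic acid 4/2 μg/mL; cefazolin 8 μg/mL); test compound (10 mg/mL DMSO stock) 2-fold serially diluted from 64 μg/mL top; final inoculum OD600 0.001; overnight at 37 °C with shaking; MRC = lowest compound concentration with no visible growth.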

Staphylococcus aureus [2] = assay: as §1, with “amoxicillin/clavulanic acid-induced” for “cefazolin-induced”, “NRS100” for “ATCC BAA-44”, “amoxicillin/clavulanic acid” for “cefazolin”, “4” for “8”; assay type: functional; in short: as §2
Staphylococcus aureus [3] = assay: Antibacterial activity against methicillin-resistant Staphylococcus aureus NRS100 after 18 hrs by broth microdilution method
[4] = Cytotoxicity against human HeLa cells after 24 hrs by CellTiter-Glo luminescent cell viability assay; assay type: toxicity, cell-based
In short: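 HeLa cells seeded at 20 000 cells/well in DMEM with 10% FCS and 1% penicillin/streptomycin, grown 16 h at 37 °C in 5% CO2. Medium then replaced and compounds added in DMSO (1 μL per 100 μL), final 0.5–32 μg/mL, triplicate. After 24 h at 37 °C, plates equilibrated to room temperature and CellTiter-Glo luminescence read.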

Staphylococcus aureus [5] = assay: as §1, with “amoxicillin/clavulanic acid-induced” for “cefazolin-induced”, “NRS-45898” for “ATCC BAA-44”, “amoxicillin/clavulanic acid” for “cefazolin”, “4” for “8”; assay type: functional; in short: as §2
Staphylococcus aureus [6] = assay: as §1, with “amoxicillin/clavulanic acid-induced” for “cefazolin-induced”, “NRS-46070” for “ATCC BAA-44”, “amoxicillin/clavulanic acid” for “cefazolin”, “4” for “8”; assay type: functional; in short: as §2
Staphylococcus aureus [7] = assay: as §1, with “amoxicillin/clavulanic acid-induced” for “cefazolin-induced”, “NRS-46231” for “ATCC BAA-44”, “amoxicillin/clavulanic acid” for “cefazolin”, “4” for “8”; assay type: functional; in short: as §2
Staphylococcus aureus [8] = assay: Antibacterial activity against methicillin-resistant Staphylococcus aureus NRS-45898 after 18 hrs by broth microdilution method
Staphylococcus aureus [9] = assay: Antibacterial activity against methicillin-resistant Staphylococcus aureus NRS-46070 after 18 hrs by broth microdilution method
Staphylococcus aureus [10] = assay: Antibacterial activity against methicillin-resistant Staphylococcus aureus NRS-46231 after 18 hrs by broth microdilution method
Staphylococcus aureus [11] = assay: Potentiation of cefazolin-induced antibacterial activity against methicillin-resistant Staphylococcus aureus ATCC BAA-44 assessed as fractional inhibitory concentration by checkerboard assay; assay type: functional
In short: (§3)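 Checkerboard in MRSA; FICI = FICA + FICB, each FIC being the combination concentration (MRC) divided by that agent's MIC alone; FICI <0.5 taken as synergy.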

Staphylococcus aureus [12] = assay: Potentiation of amoxicillin/clavulanic acid-induced antibacterial activity against methicillin-resistant Staphylococcus aureus ATCC BAA-44 assessed as fractional inhibitory concentration by checkerboard assay; assay type: functional; in short: as §3
Staphylococcus aureus [13] = assay: Potentiation of methicillin-induced antibacterial activity against methicillin-resistant Staphylococcus aureus ATCC BAA-44 assessed as fold reduction in methicillin MIC at 20 uM after 18 hrs by broth microdilution method; assay type: functional
Staphylococcus aureus [14] = assay: Potentiation of amoxicillin/clavulanic acid-induced antibacterial activity against methicillin-resistant Staphylococcus aureus ATCC BAA-44 assessed as fold reduction in amoxicillin/clavulanic acid MIC at 20 uM after 18 hrs by broth microdilution method; assay type: functional
Staphylococcus aureus [15] = assay: Potentiation of cefazolin-induced antibacterial activity against methicillin-resistant Staphylococcus aureus ATCC BAA-44 assessed as fold reduction in cefazolin MIC at 20 uM after 18 hrs by broth microdilution method; assay type: functional
Staphylococcus aureus [16] = assay: Potentiation of meropenem-induced antibacterial activity against methicillin-resistant Staphylococcus aureus ATCC BAA-44 assessed as fold reduction in meropenem MIC at 20 uM after 18 hrs by broth microdilution method; assay type: functional
Staphylococcus aureus [17] = assay: Potentiation of oxacillin-induced antibacterial activity against methicillin-resistant Staphylococcus aureus ATCC BAA-44 assessed as fold reduction in oxacillin MIC at 20 uM after 18 hrs by broth microdilution method; assay type: functional
Staphylococcus aureus [18] = assay: Potentiation of tetracycline-induced antibacterial activity against methicillin-resistant Staphylococcus aureus ATCC BAA-44 assessed as fold reduction in tetracycline MIC at 20 uM after 18 hrs by broth microdilution method; assay type: functional
Staphylococcus aureus [19] = assay: Potentiation of ciprofloxacin-induced antibacterial activity against methicillin-resistant Staphylococcus aureus ATCC BAA-44 assessed as fold reduction in ciprofloxacin MIC at 20 uM after 18 hrs by broth microdilution method; assay type: functional
Staphylococcus aureus [20] = assay: Potentiation of clindamycin-induced antibacterial activity against methicillin-resistant Staphylococcus aureus ATCC BAA-44 assessed as fold reduction in ciprofloxacin MIC at 20 uM after 18 hrs by broth microdilution method; assay type: functional
Staphylococcus aureus [21] = assay: Potentiation of erythromycin-induced antibacterial activity against methicillin-resistant Staphylococcus aureus ATCC BAA-44 assessed as fold reduction in erythromycin MIC at 20 uM after 18 hrs by broth microdilution method; assay type: functional
Staphylococcus aureus [22] = assay: Potentiation of gentamycin-induced antibacterial activity against methicillin-resistant Staphylococcus aureus ATCC BAA-44 assessed as fold reduction in gentamycin MIC at 20 uM after 18 hrs by broth microdilution method; assay type: functional
Staphylococcus aureus [23] = assay: Potentiation of streptomycin-induced antibacterial activity against methicillin-resistant Staphylococcus aureus ATCC BAA-44 assessed as fold reduction in streptomycin MIC at 20 uM after 18 hrs by broth microdilution method; assay type: functional
Staphylococcus aureus [24] = assay: Potentiation of daptomycin-induced antibacterial activity against methicillin-resistant Staphylococcus aureus ATCC BAA-44 assessed as fold reduction in daptomycin MIC at 20 uM after 18 hrs by broth microdilution method; assay type: functional

Row | SMILES | MRC (Staphylococcus aureus [1]) [µg/mL] | MRC (Staphylococcus aureus [2]) [µg/mL] | MIC (Staphylococcus aureus [3]) [µg/mL] | GI50 at 24 h [4] [µg/mL] | other results
1 | C=C1CCCC[C@@]23N(C(=O)OC)CC[C@@]12c1ccccc1N3C | >64 | >64 | > 64 | 30 (≈ 96 µM) | 
2 | C=C1CCC[C@@]23N(C(=O)OC)CC[C@@]12c1cc(C)ccc1N3C | 16 | 16 | > 64 | 15 (≈ 48 µM) | 
3 | C=C1CCCC[C@@]23N(CC)CC[C@@]12c1c(C)cc(C)cc1N3C | 8 | 32 | > 64 | 18 (≈ 58 µM) | 
4 | C=C1CCCC[C@@]23N(C(=O)OC)CC[C@@]12c1c(C)cc(C)cc1N3CC | 2 | 4 | > 64 | 30 (≈ 84.6 µM) | 
5 | C=C1CCC[C@@]23N(C(=O)OC)CC[C@@]12c1cc(Cl)ccc1N3C | 16 | 8 | > 64 | 41 (≈ 123 µM) | 
6 | C=C1CCCC[C@@]23N(C(=O)OCC)CC[C@@]12c1cc(F)c(OC)cc1N3C | >64 | >64 | > 64 | > 64 | 
7 | C=C1CCCC[C@@]23N(C(=O)OC)CC[C@@]12c1cc(C)ccc1N3C | 8 | 4 | > 64 | 27 (≈ 82.7 µM) | 
8 | C=C1CCCC[C@@]23NCC[C@@]12c1c(C)cc(C)cc1N3C | 32 | 64 | > 64 | 26 (≈ 92.1 µM) | 
9 | C=C1CCCC[C@@]23N(C(N)=O)CC[C@@]12c1c(C)cc(C)cc1N3C | 64 | 64 | > 64 | 19 (≈ 58.4 µM) | 
10 | C#CCN1c2cc(C)cc(C)c2[C@@]23CCN(C(=O)OC)[C@@]12CCCCC3=C | 64 | 64 | > 64 | 17 (≈ 46.6 µM) | 
11 | C=C1CCCC[C@@]23N(C(=O)OC)CC[C@@]12c1cc(Cl)ccc1N3C | 8 | 4 | > 64 | 53 (≈ 153 µM) | 
12 | C=C1CCC[C@@]23N(C(=O)OCC)CC[C@@]12c1cc(Cl)ccc1N3C | 16 | 8 | > 64 | 41 (≈ 118 µM) | 
13 | C=C1CCC[C@@]23N(C(=O)OCC)CC[C@@]12c1cc(C)ccc1N3C | 64 | 32 | > 64 | 43 (≈ 132 µM) | 
14 | C=C1CCCC[C@@]23N(C(=O)NCC)CC[C@@]12c1c(C)cc(C)cc1N3C | >64 | >64 | > 64 | 51 (≈ 144 µM) | 
15 | C=C1CCCC[C@@]23N(C(=O)OCC)CC[C@@]12c1cc(F)ccc1N3C | >64 | >64 | > 64 | > 64 | 
16 | C=C1CCCC[C@@]23N(C)CC[C@@]12c1c(C)cc(C)cc1N3C | 8 | 16 | > 64 | 20 (≈ 67.5 µM) | 
17 | C=C1CCCC[C@@]23N(C(=O)NCc4ccccc4)CC[C@@]12c1c(C)cc(C)cc1N3C | >64 | >64 | > 64 | > 64 | 
18 | C=C1CCCC[C@]23Nc4cc(C)cc(C)c4[C@]12CCN3C(=O)OC | 4 | 8 | > 64 | 28 (≈ 85.8 µM) | 
19 | C=C1CCCC[C@@]23N(C(=O)C(F)(F)F)CC[C@@]12c1c(C)cc(C)cc1N3C | >64 | >64 | > 64 | > 64 | 
20 | C=C1CCCC[C@@]23N(C(=N)N)CC[C@@]12c1c(C)cc(C)cc1N3C | 16 | 32 | > 64 | 19 (≈ 58.6 µM) | 
21 | C=C1CCCC[C@@]23N(C(=O)OCC)CC[C@@]12c1c(C)cc(C)cc1N3C | 2 | 2 | > 64 | 61 (≈ 172 µM) | MRC (Staphylococcus aureus [5]): 2 µg/mL; MRC (Staphylococcus aureus [6]): 2 µg/mL; MRC (Staphylococcus aureus [7]): 2 µg/mL; MIC (Staphylococcus aureus [8]): > 64 µg/mL; MIC (Staphylococcus aureus [9]): > 64 µg/mL; MIC (Staphylococcus aureus [10]): > 64 µg/mL; fractional inhibitory concentration index (FICI) (Staphylococcus aureus [11]): 0.078; fractional inhibitory concentration index (FICI) (Staphylococcus aureus [12]): 0.127
22 | C=C1CCCC[C@@]23N(C(C)=O)CC[C@@]12c1c(C)cc(C)cc1N3C | 32 | 32 | > 64 | 15 (≈ 46.2 µM) | 
23 | C=C1CCCC[C@@]23N(C(=O)OCc4ccccc4)CC[C@@]12c1c(C)cc(C)cc1N3C | >64 | 64 | > 64 | > 64 | 
24 | C=C1CCCC[C@@]23N(C(=O)OC(C)(C)C)CC[C@@]12c1c(C)cc(C)cc1N3C | 8 | 4 | > 64 | 47 (≈ 123 µM) | 
25 | C=C1CCCC[C@@]23N(C(=O)OC)CC[C@@]12c1c(C)cc(C)cc1N3C | 16 | 16 | > 64 | 20 (≈ 58.7 µM) | fold change (FC) (Staphylococcus aureus [13]): 16; fold change (FC) (Staphylococcus aureus [14]): 8; fold change (FC) (Staphylococcus aureus [15]): 16; fold change (FC) (Staphylococcus aureus [16]): 16; fold change (FC) (Staphylococcus aureus [17]): 8; fold change (FC) (Staphylococcus aureus [18]): 2; fold change (FC) (Staphylococcus aureus [19]): 2; fold change (FC) (Staphylococcus aureus [20]): 1; fold change (FC) (Staphylococcus aureus [21]): 1; fold change (FC) (Staphylococcus aureus [22]): 1; fold change (FC) (Staphylococcus aureus [23]): 1; fold change (FC) (Staphylococcus aureus [24]): 1
26 | C=C1CCCC[C@@]23N(C(=O)CCC(=O)O)CC[C@@]12c1c(C)cc(C)cc1N3C | >64 | >64 | > 64 | > 64 | 
27 | C=C1CCC[C@@]23N(C(=O)OC)CC[C@@]12c1c(C)cc(C)cc1N3C | 16 | 8 | > 64 | 40 (≈ 123 µM) | 
28 | C=C1CCCC[C@]23N(C)c4cc(C)cc(C)c4[C@]12CCN3S(=O)(=O)c1ccc(Cl)cc1 | >64 | >64 | > 64 | > 64 | 

— ChEMBL document CHEMBL3877254, “Tetracyclic indolines as a novel class of β-lactam-selective resistance-modifying agent for MRSA” (Eur J Med Chem, 2017)
